# Only some compounds are listed: those with a hit (about 1.8% of all), similar ones and a draw of the others.
# CHRM5 PAM: potentiates acetylcholine response at human M5 receptor; 360,000 compounds, 0.3% hits; P08912; CHO-K1 hM5, Fluo-8 calcium, ACh EC20 PAM; 0% = ACh EC20, 100% = ACh EC100; activation, % at 3 µM;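 active = activation above the run cutoff, the mean activation of all test compounds plus 3 SD, cut at about 18% in these data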
# Target sequence (P08912 whole entry, looked up): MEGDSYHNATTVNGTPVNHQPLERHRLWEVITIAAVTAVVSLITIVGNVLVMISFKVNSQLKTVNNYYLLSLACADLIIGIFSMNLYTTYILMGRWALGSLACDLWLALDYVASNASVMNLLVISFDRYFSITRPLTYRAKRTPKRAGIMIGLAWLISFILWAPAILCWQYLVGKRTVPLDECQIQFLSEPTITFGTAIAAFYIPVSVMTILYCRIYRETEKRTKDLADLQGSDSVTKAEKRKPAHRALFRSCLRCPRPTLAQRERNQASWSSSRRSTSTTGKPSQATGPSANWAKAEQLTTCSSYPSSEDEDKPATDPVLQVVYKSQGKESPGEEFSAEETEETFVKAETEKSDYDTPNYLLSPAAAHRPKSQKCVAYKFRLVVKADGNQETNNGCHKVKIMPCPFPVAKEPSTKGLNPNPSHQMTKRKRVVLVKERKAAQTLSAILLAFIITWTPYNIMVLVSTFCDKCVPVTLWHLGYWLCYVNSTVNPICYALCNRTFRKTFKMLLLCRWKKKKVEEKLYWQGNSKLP
#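 Assay system – human M5 receptor in CHO-K1 cells · Read-out – % activation, ACh-normalized · Technique – Fluo-8 calcium fluorescence · Dosing – single-point, 3 µM nominal · Incubation – Fluo-8 loading 80 min at 37 °C plus 30 min room temperature · Repeats – singlicate, one well per test compound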
# CHRM4 antagonist: CHRM4 antagonism in calcium assay; P08173; CHO-hM4 cells, ACh EC80, Fluo-8 calcium fluorescence; inhibition, % at 3 µM; 360,000 compounds, 0.73% hits;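 active = inhibition above its plate's cutoff, the mean inhibition of sample wells plus 3 SD, cut at about 27% in these data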;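 note: 0% = acetylcholine EC80 with DMSO and 100% = DMSO without agonist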
# CHRM5 antagonist: blocks acetylcholine activation of human M5 receptor; P08912; CHO-hM5 cells, Fluo-8 calcium fluorescence, ACh EC80; inhibition, % at 3 µM; 360,000 compounds, 0.59% hits; AID 624040;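 active = inhibition above a per-plate cutoff, the mean of that plate's test compounds plus 3 SD, cut at about 27% in these data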;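 note: 0% = acetylcholine EC80 with DMSO and 100% = DMSO without agonist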
# CHRM4 agonist: agonists of human muscarinic M4 receptor (CHRM4). CHO-K1 hM4/Gqi5, Fluo-8 calcium fluorescence; vehicle 0%, full acetylcholine response 100%. activation, % at 3 µM. 360,000 compounds, 0.14% hits. AID 624127;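 active = activation above the run mean over all test wells plus 3 SD, cut at about 32% in these data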;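 note: peak over basal fluorescence ratio per well then scaled between controls; 0% = DMSO wells and 100% = acetylcholine at EC100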
# M4 PAM: potentiates acetylcholine response at human M4 receptor; P08173; CHO-K1 hM4/Gqi5, Fluo-8 calcium fluorescence, ACh EC20; 0% = ACh EC20, 100% = maximal ACh; activation, % at 3 µM; 360,000 compounds, 0.4% hits;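 active = activation above its plate's cutoff, the mean activation of sample wells plus 3 SD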
# CHRM5 agonist: CHRM5 agonism in calcium assay; P08912; CHO-K1 hM5 cells, Fluo-8 calcium fluorescence; 0% DMSO wells, 100% maximal acetylcholine response; activation, % at 3 µM; 360,000 compounds, 0.19% hits;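 active = activation above the run's mean over test compounds plus 3 SD, cut at about 23% in these data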;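 note: signal is peak over basal fluorescence ratio across the kinetic read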
# Starred values were filed as active, the others as inactive.
SMILES,CHRM5 PAM,CHRM4 antagonist,CHRM5 antagonist,CHRM4 agonist,M4 PAM,CHRM5 agonist
CCOC(=O)c1ccc(N=c2scc(C)n2CC)cc1,-5.6,-7.7,15.8,-0.6,-7.6,-8.3
O=C(COC(=O)CCNS(=O)(=O)c1ccccc1)NC1CC1,3.4,4.6,4.4,1.9,9.9,-0.4
O=C(N/N=C/c1cn(-c2cccs2)nc1-c1ccccc1)c1ccccc1Br,-6.0,9.7,-6.4,4.3,-5.2,1.8
COc1ccccc1C(CNC(=O)c1cccc(NS(=O)(=O)c2ccc(C)c(F)c2)c1)N(C)C (stereo unspecified),-35.1,3.1,66.2*,0.4,-7.4,-8.2
CC(=O)c1c(N2CCN(c3ccccc3)CC2)nc(=S)n(-c2ccccc2)c1C,3.7,0.8,-4.1,1.4,-8.8,-7.2
CC(C)(C)n1cnc2cc(NCc3ccc(Br)cc3)ccc21,-6.4,-1.2,27.3*,2.8,-3.2,-4.0
COc1cc2nc(N3CCN(C(=O)c4ccco4)CC3)nc(N)c2cc1OC,2.8,-8.8,-3.8,8.7,-12.7,1.8
COc1ccc(OC)c(C2CC(=O)N3CN(c4ccccc4F)CSC3=C2C#N)c1 (stereo unspecified),22.1*,-9.6,-13.1,0.0,3.1,-0.6
CC(C)CN(C(=O)CN(C)S(=O)(=O)c1ccc(Cl)cc1)C1CCS(=O)(=O)C1 (stereo unspecified),-4.6,8.6,17.7,1.1,0.5,-3.4
Cc1ccc(CNC(=O)C2COc3ccccc3O2)cc1 (stereo unspecified),4.4,3.5,11.2,-0.2,-3.3,0.5
O=C1C(Cc2ccccc2O)NC(=S)N1c1ccccc1 (stereo unspecified),-7.3,1.0,13.3,0.4,-8.7,-1.3
Cc1cc(C)nc(NS(=O)(=O)c2ccc(NC(=O)c3cccc(N4C(=O)CCC4=O)c3)cc2)n1,7.8,6.2,20.1,2.1,24.5*,2.7
CN1CCN(C2Cc3ccccc3Sc3ccc(Cl)cc32)CC1 (stereo unspecified),-18.3,52.5*,54.1*,6.4,-18.5,0.1
O=C(COC(=O)COc1ccccc1)Nc1ccc(Br)cc1F,-1.7,7.5,10.5,1.2,14.5*,4.8
CC(=O)O[C@]1(C(C)=O)CC[C@H]2[C@@H]3C=C(C)C4=CC(=O)CC[C@@H]4[C@H]3CC[C@@]21C,-5.6,16.9,5.6,1.1,-9.7,-1.1
CCN(CCO)C(=O)C(c1ccccc1)c1ccccc1,5.1,3.7,-5.6,-0.4,11.2,-3.3
CCC(=O)N1CCc2cc(Br)cc(S(=O)(=O)NCC3CCCO3)c21 (stereo unspecified),-7.8,-7.5,3.9,1.3,2.3,-0.4
CCN(CC)c1ccc(-c2sc(Nc3ccccc3)n[n+]2-c2ccc(F)cc2)cc1,-10.7,-4.3,25.7,22.4,-5.5,20.1
Cc1ccc2nc(NC(=O)C3CCN(S(=O)(=O)c4cc([N+](=O)[O-])ccc4Cl)CC3)sc2c1,-13.1,25.7,30.2*,7.6,-8.8,-2.3
O=C(Nc1cnc2ccccc2c1)N1CCOCC1,0.5,-17.7,-3.7,1.6,19.6*,-3.0
CC(C)(C)C(=O)Nc1ccc(Sc2ccc([N+](=O)[O-])cc2)cc1,-18.1,21.0,42.7*,13.1,-15.4,1.7
COc1ccc(CNC(=O)Nc2nc(C(N)Cc3ccc(F)cc3)cs2)cc1 (stereo unspecified),2.0,18.8,8.9,18.0,-4.7,8.5
NC1=NC[C@@H](CC2CCCCC2)N1CCc1cc(C(F)(F)F)cc(C(F)(F)F)c1,-19.6,23.9,45.1*,-0.7,-14.0,-3.2
Cc1ncc(C[n+]2csc(C)c2C)c(N)n1,21.9*,9.7,-8.4,0.5,17.4,-5.8
COc1cc(/C=N/NC(=O)C2=NNC(=O)C2C)ccc1O (stereo unspecified),-3.3,-4.3,5.9,0.5,-1.2,-1.1
SMILES,CHRM5 PAM,CHRM4 antagonist,CHRM5 antagonist,CHRM4 agonist,M4 PAM,CHRM5 agonist
C=CCn1c(-c2ccccn2)n[nH]c1=S,-4.0,-8.3,2.1,0.5,8.9,0.2
Cc1ccc([C@@H]2[C@@H]3C(=O)N(C)C(=O)[C@@H]3[C@]3(C)C(=O)N(Cc4ccccc4)CC(=O)N23)o1,21.8*,0.3,-5.0,1.7,8.8,4.3
CC(C)(O)C#Cc1ccc(CN2CCN(C3CCCCC3)C(CCO)C2)cc1 (stereo unspecified),-1.7,15.6,2.5,1.0,-10.4,-7.7
CCOc1ncccc1C(=O)Nc1cc(S(=O)(=O)N(CC)CC)ccc1N1CCOCC1,8.1,-15.1,10.1,2.1,6.8,2.2
CNCCCN1c2ccccc2CCc2ccccc21,-18.7,36.1*,84.6*,10.1,-18.7,1.0
CC(C)OCCCNC(=S)N1CCC(C(=O)c2ccc(F)cc2)CC1,-4.5,-7.7,18.4,4.3,2.3,2.6
CN(C)C(C)(C)C#CC(O)(c1ccccc1)c1ccccc1,-33.1,52.9*,83.3*,0.0,-25.2,-12.9
COC(=O)C(NC(=O)c1ccccc1Cl)(Nc1ncc(S(=O)(=O)c2ccc([N+](=O)[O-])cc2)s1)C(F)(F)F (stereo unspecified),-9.7,-5.8,6.9,13.4,-8.1,32.8*
Cc1ccc(-n2c(C)cc(/C=C3\NC(=O)NC3=O)c2C)c(C)c1,0.0,34.9*,-1.3,-1.4,-24.2,-6.0
COc1ccc(S(=O)(=O)N2CCN(C(=O)C3COc4ccccc4O3)CC2)cc1 (stereo unspecified),-15.4,31.8*,14.1,8.5,-14.7,2.3
COC(=O)c1ccc(NC(=O)Nc2ccc(F)cc2)cc1,-16.6,13.2,21.2,14.1,-9.5,6.4
Cc1ccc(S(=O)(=O)N2C[C@H]3C(=O)C[C@@H](c4ccccc4)N(S(=O)(=O)c4ccc(C)cc4)[C@H]3C[C@H]2c2cccs2)cc1,-0.4,0.2,-1.9,0.3,-2.1,3.7
CN(C)S(=O)(=O)c1ccc(C(=O)Nc2ccc(CN3CCCC3)cc2)cc1,-7.9,69.4*,6.1,0.9,-18.2,-6.6
O=C(NCC1CCN(Cc2ccccc2F)CC1)C1CCCN(c2ncnc3c2nc2n3CCCCC2)C1 (stereo unspecified),-3.8,52.1*,-7.0,-0.6,-21.4,-8.8
CC(C)N1CCC(N2CCN(Cc3cc(F)ccc3-n3cccn3)CC2CCO)CC1 (stereo unspecified),21.6*,-18.4,-6.7,0.6,18.0,-9.1
c1ccc(Nc2ncnc3sc4c(c23)CCC4)cc1,5.0,0.4,-14.5,-3.1,20.5,0.4
CC(C)(C)n1nnnc1C(c1ccccc1)N1CCN(C(=O)C2CCCO2)CC1 (stereo unspecified),-6.7,-11.4,-2.8,1.4,6.7,2.0
Cc1cccc(C(O)c2ncc(-c3ccccc3)[nH]2)c1C (stereo unspecified),-3.8,-15.4,-4.3,1.2,13.4,0.6
CN1CCN(C2=Cc3ccc(Cl)cc3Sc3ccc(F)cc32)CC1,-9.6,18.3,5.2,9.6,-11.2,-10.0
Cc1ccccc1C(=O)O/N=C(\c1ccccc1)c1ccccn1,5.7,-4.5,-6.0,2.6,21.9*,-1.8
COc1cccc(/C=N/Nc2nc(Nc3ccccc3)nc(-n3nc(C)cc3C)n2)c1O,-15.2,17.9,15.6,42.5*,-18.9,1.2
COc1ccc(CNC(=O)C(=O)NCC2OCCCN2S(=O)(=O)c2cccs2)cc1 (stereo unspecified),-5.8,1.3,18.4,2.5,2.0,-6.0

# High-throughput results: PubChem, The Scripps Research Institute Molecular Screening Center
